Where “and” joins values, the source holds several entries; their conditions need not be identical. Equal entries are not always repeated.
Tested on: Fibroblast
Assay: Multiplex assay against human fibroblast
Type: toxicity, cell-based
Conditions: 12 h, 1 µM, compound concentration 1 uM
Procedure, shortened: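 Cells were classed with CellPathfinder machine-learning gating, first as Hoechst high-intensity objects or normal cells, then (normal cells) as healthy, pyknosed or fragmented nuclei, and finally (pyknosed cells) as mitotic or apoptotic. Staining of live cells at seeding used Hoechst33342, BioTracker Green Microtubule Cytoskeleton Dye, MitoTracker Red and Annexin V Alexa Fluor 680, with imaging on a CQ1 microscope at 37°C and 5% CO2 after compound addition. Tubulin, mitochondrial-mass and membrane-permeability phenotypes are per cents of healthy-nucleus cells.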

SMILES | Population Apoptotic (%) | Population Fragmented Nuclei (%) | Population Healthy Nuclei (%) | Population Hoechst High Intensity Objects (%) | Population Membrane Permeable-Phenotype (%) | Population Mitochondria Different-Phenotype (%) | Population Mitotic Cells (%) | Population Normal (%) | Population Tubulin-Different-Phenotype (%) | Total Cell Count
Cc1cc(-c2ccc3c(c2)CC[C@H]3N2CC3(CCN(C(=O)Cc4cn5cc(C)sc5n4)CC3)C2)ncn1 [PF-5190457] | 29% and 30% | 16% and 18% | 71% and 46% | 4% | 1% and 9% | 5% and 0% | 70% | 96% and 95% | 24% and 48% | 150 and 121
N#Cc1c(N)nc(SCc2csc(-c3ccc(Cl)cc3)n2)c(C#N)c1-c1ccc(OCCO)cc1 [CAPADENOSON] | 43% and 27% | – | 80% and 43% | 2% and 1% | 0% and 5% | 10% and 11% | 56% and 72% | 97% and 98% | 38% and 55% | 139 and 157

Same assay, conditions: 12 h, 1 µM, compound concentration 1 uM

SMILES | Population Pyknosed Nuclei (%)
N#Cc1c(N)nc(SCc2csc(-c3ccc(Cl)cc3)n2)c(C#N)c1-c1ccc(OCCO)cc1 [CAPADENOSON] | 11% and 25%

Same assay, conditions: 12 h, 10 µM, compound concentration 10 uM

SMILES | Population Apoptotic (%) | Population Fragmented Nuclei (%) | Population Healthy Nuclei (%) | Population Hoechst High Intensity Objects (%) | Population Membrane Permeable-Phenotype (%) | Population Mitochondria Different-Phenotype (%) | Population Mitotic Cells (%) | Population Normal (%) | Population Pyknosed Nuclei (%) | Population Tubulin-Different-Phenotype (%)
Cc1cc(-c2ccc3c(c2)CC[C@H]3N2CC3(CCN(C(=O)Cc4cn5cc(C)sc5n4)CC3)C2)ncn1 [PF-5190457] | 36% and 45% | 17% and 20% | 63% and 55% | 4% and 1% | 1% and 6% | 5% and 4% | 63% and 54% | 95% and 98% | 18% and 24% | 38% and 56%
N#Cc1c(N)nc(SCc2csc(-c3ccc(Cl)cc3)n2)c(C#N)c1-c1ccc(OCCO)cc1 [CAPADENOSON] | 31% and 41% | 23% and 41% | 50% and 29% | 1% and 8% | 0% and 20% | 10% and 14% | 68% and 58% | 98% and 91% | 25% and 29% | 80% and 97%

Same assay, conditions: 12 h, 10 µM, compound concentration 10 uM

SMILES | Total Cell Count
Cc1cc(-c2ccc3c(c2)CC[C@H]3N2CC3(CCN(C(=O)Cc4cn5cc(C)sc5n4)CC3)C2)ncn1 [PF-5190457] | 186 and 138
N#Cc1c(N)nc(SCc2csc(-c3ccc(Cl)cc3)n2)c(C#N)c1-c1ccc(OCCO)cc1 [CAPADENOSON] | 172 and 128

Same assay, conditions: 24 h, 1 µM, compound concentration 1 uM

SMILES | Population Fragmented Nuclei (%) | Population Healthy Nuclei (%) | Population Hoechst High Intensity Objects (%) | Population Membrane Permeable-Phenotype (%) | Population Mitochondria Different-Phenotype (%) | Population Mitotic Cells (%) | Population Normal (%) | Population Tubulin-Different-Phenotype (%) | Total Cell Count | Population Apoptotic (%)
Cc1cc(-c2ccc3c(c2)CC[C@H]3N2CC3(CCN(C(=O)Cc4cn5cc(C)sc5n4)CC3)C2)ncn1 [PF-5190457] | 19% and 23% | 72% and 43% | 2% and 3% | 1% and 5% | 4% and 5% | 45% and 84% | 97% and 96% | 26% and 54% | 141 and 126 | –
N#Cc1c(N)nc(SCc2csc(-c3ccc(Cl)cc3)n2)c(C#N)c1-c1ccc(OCCO)cc1 [CAPADENOSON] | – | 80% and 44% | 1% and 4% | 0% and 6% | – | 27% and 51% | 98% and 95% | 34% and 71% | 139 and 148 | 72% and 48%

Same assay, conditions: 24 h, 1 µM, compound concentration 1 uM

SMILES | Population Pyknosed Nuclei (%)
N#Cc1c(N)nc(SCc2csc(-c3ccc(Cl)cc3)n2)c(C#N)c1-c1ccc(OCCO)cc1 [CAPADENOSON] | 8% and 20%

Same assay, conditions: 24 h, 10 µM, compound concentration 10 uM

SMILES | Population Apoptotic (%) | Population Fragmented Nuclei (%) | Population Healthy Nuclei (%) | Population Hoechst High Intensity Objects (%) | Population Membrane Permeable-Phenotype (%) | Population Mitochondria Different-Phenotype (%) | Population Mitotic Cells (%) | Population Normal (%) | Population Pyknosed Nuclei (%) | Population Tubulin-Different-Phenotype (%)
Cc1cc(-c2ccc3c(c2)CC[C@H]3N2CC3(CCN(C(=O)Cc4cn5cc(C)sc5n4)CC3)C2)ncn1 [PF-5190457] | 44% and 53% | 19% and 25% | 64% and 49% | 3% and 5% | 0% and 1% | 6% and 7% | 55% and 46% | 96% and 94% | 16% and 25% | 37% and 60%
N#Cc1c(N)nc(SCc2csc(-c3ccc(Cl)cc3)n2)c(C#N)c1-c1ccc(OCCO)cc1 [CAPADENOSON] | 38% and 41% | 26% and 43% | 52% and 28% | 2% and 6% | 0% and 17% | 26% and 25% | 61% and 58% | 97% and 93% | 20% and 27% | 67% and 94%

Same assay, conditions: 24 h, 10 µM, compound concentration 10 uM

SMILES | Total Cell Count
Cc1cc(-c2ccc3c(c2)CC[C@H]3N2CC3(CCN(C(=O)Cc4cn5cc(C)sc5n4)CC3)C2)ncn1 [PF-5190457] | 180 and 134
N#Cc1c(N)nc(SCc2csc(-c3ccc(Cl)cc3)n2)c(C#N)c1-c1ccc(OCCO)cc1 [CAPADENOSON] | 179 and 131

Same assay, conditions: 48 h, 1 µM, compound concentration 1 uM

SMILES | Population Apoptotic (%) | Population Fragmented Nuclei (%) | Population Healthy Nuclei (%) | Population Hoechst High Intensity Objects (%) | Population Mitochondria Different-Phenotype (%) | Population Normal (%) | Population Pyknosed Nuclei (%) | Population Tubulin-Different-Phenotype (%) | Total Cell Count | Population Membrane Permeable-Phenotype (%)
Cc1cc(-c2ccc3c(c2)CC[C@H]3N2CC3(CCN(C(=O)Cc4cn5cc(C)sc5n4)CC3)C2)ncn1 [PF-5190457] | 78% and 34% | 30% and 32% | 59% and 47% | 6% and 2% | 2% and 6% | 93% and 97% | 9% and 20% | 23% and 68% | 157 and 132 | –
N#Cc1c(N)nc(SCc2csc(-c3ccc(Cl)cc3)n2)c(C#N)c1-c1ccc(OCCO)cc1 [CAPADENOSON] | 88% and 69% | 16% and 38% | 77% and 43% | 2% | 7% and 12% | 97% | 6% and 17% | 37% and 60% | 147 and 151 | 0% and 6%

Same assay, conditions: 48 h, 1 µM, compound concentration 1 uM

SMILES | Population Mitotic Cells (%)
N#Cc1c(N)nc(SCc2csc(-c3ccc(Cl)cc3)n2)c(C#N)c1-c1ccc(OCCO)cc1 [CAPADENOSON] | 11% and 30%

Same assay, conditions: 48 h, 10 µM, compound concentration 10 uM

SMILES | Population Apoptotic (%) | Population Fragmented Nuclei (%) | Population Healthy Nuclei (%) | Population Hoechst High Intensity Objects (%) | Population Membrane Permeable-Phenotype (%) | Population Mitochondria Different-Phenotype (%) | Population Mitotic Cells (%) | Population Normal (%) | Population Pyknosed Nuclei (%) | Population Tubulin-Different-Phenotype (%)
Cc1cc(-c2ccc3c(c2)CC[C@H]3N2CC3(CCN(C(=O)Cc4cn5cc(C)sc5n4)CC3)C2)ncn1 [PF-5190457] | 63% and 62% | 22% and 30% | 66% and 51% | 6% and 1% | 0% and 5% | 12% and 14% | 36% and 37% | 93% and 98% | 10% and 18% | 37% and 64%
N#Cc1c(N)nc(SCc2csc(-c3ccc(Cl)cc3)n2)c(C#N)c1-c1ccc(OCCO)cc1 [CAPADENOSON] | 81% and 36% | 32% and 57% | 53% and 29% | 2% and 0% | 0% and 11% | 32% and 30% | – | 97% and 100% | 14% and 13% | 78% and 95%

Same assay, conditions: 48 h, 10 µM, compound concentration 10 uM

SMILES | Total Cell Count
Cc1cc(-c2ccc3c(c2)CC[C@H]3N2CC3(CCN(C(=O)Cc4cn5cc(C)sc5n4)CC3)C2)ncn1 [PF-5190457] | 192 and 135
N#Cc1c(N)nc(SCc2csc(-c3ccc(Cl)cc3)n2)c(C#N)c1-c1ccc(OCCO)cc1 [CAPADENOSON] | 187 and 142

From ChEMBL document CHEMBL5724801, “EUbOPEN Chemogenomics Library - Multiplex” (2024)
